Assay results published in ChEMBL document CHEMBL4359864, “The synthesis and in vitro biological evaluation of novel fluorinated tetrahydrobenzo[j]phenanthridine-7,12-diones against Mycobacterium tuberculosis” (Eur J Med Chem, 2019).
Converted amounts (≈) assume the structure as drawn.

Legend:
[1] = tested on: Pseudomonas aeruginosa; test: Antibacterial activity against Pseudomonas aeruginosa ATCC 9027 incubated for 24 hrs by resazurin dye based fluorimetric assay; assay type: functional, organism-based; details: ATCC 9027, 24 h
How it was run: (§1)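 Resazurin microtiter assay: compounds from 10 mM DMSO stock, twofold serial dilutions from 64 µM final in growth medium, in triplicate. Inoculum from frozen glycerol stocks. Exposure 24 h, or 7 days for Mtb H37Ra (7H9 + 0.5% glycerol + 10% OADC). Then 0.01% resazurin was added and plates were incubated at 37°C until pink. Fluorescence read at ex 550/em 590 nm; mean of triplicates.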

[2] = Genotoxicity in Salmonella typhimurium TA104 harboring with pr1 assessed as S/N ratio at 1 to 100 uM measured for 4 hrs with 5 mins interval by luminescence based assay; assay type: toxicity; details: salmonella enterica subsp. enterica serovar typhimurium
How it was run: (§2)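 VITOTOX test. Genox (recN2-4) and Cytox (pr1) S. typhimurium TA104 strains were diluted 250-fold and grown in 869 medium for 16 h at 36°C with shaking, then diluted 10-fold and grown 1 h more. Compounds tested at 1, 10 and 100 µM, with or without rat liver S9-mix. Luminescence read for 4 h at 5-min intervals. S/N thresholds: Genox >1.5 genotoxic; Cytox <0.8 toxic, >1.5 luminescence artefact.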

[3] = tested on: Mycobacterium tuberculosis; test: Antimycobacterial activity against Mycobacterium tuberculosis H37Ra lux incubated for 7 days by luminometric assay; assay type: functional, organism-based; details: 168 h
How it was run: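 Twofold serial dilutions in 7H9/OADC/glycerol, in triplicate, inoculated with a suspension of 10.000 RLU per mL. After 7 days, n-decanal (1% v/v in ethanol) was added and luminescence read. IC50 and MIC (90% growth reduction) were derived from the mean of triplicates.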

[4] = tested on: Mycobacterium marinum; test: Antimycobacterial activity against Mycobacterium marinum NCTC 2275 by resazurin dye based fluorimetric assay; assay type: functional, organism-based
How it was run: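 Resazurin microtiter method as for the bacterial panel. Mycobacteria grown in 7H9 with 10% OADC and 0.5% glycerol; for BCG, 0.05% Tween 80 replaced the glycerol. Cultures were sonicated and needle-passed to single cells. Incubation at 37°C, or 32°C for M. marinum. Fluorescence read at ex 550/em 590 nm; mean of triplicates.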

[5] = tested on: UGT; test: Microsomal stability in mouse liver microsomes assessed as UGT-mediated metabolism by measuring compound remaining at 5 uM and measured for 60 mins in presence of UDPGA by UPLC-MS/MS analysis (reference value: 100%); assay type: ADME; details: read-out: Stability
How it was run: (§3)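 Compound at 5 µM with 0.5 mg/mL liver microsomes in PBS. Phase I was started with 1 mM NADPH; phase II used 2 mM UDPGA. Diclofenac served as reference. Samples taken at 0, 15, 30 and 60 min were quenched in ice-cold acetonitrile, centrifuged at 4°C and analysed by LC-MS. Mean of at least two replicates ± SD.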

[6] = Genotoxicity in Salmonella typhimurium TA104 harboring with pr1 assessed as S/N ratio at 1 to 100 uM measured for 4 hrs with 5 mins interval in presence of rat liver S9 fraction by luminescence based assay; assay type: toxicity, subcellular; details: salmonella enterica subsp. enterica serovar typhimurium, s9, 4 h; how it was run: as §2
[7] = tested on: Mycobacterium tuberculosis; test: Antibacterial activity against Mycobacterium tuberculosis H37Ra ATCC 25177 incubated for 7 days by resazurin dye based fluorimetric assay; assay type: functional, organism-based; details: H37Ra ATCC 25177, 168 h; how it was run: as §1
[8] = tested on: Mycobacterium tuberculosis; test: Induction of ROS generation in Mycobacterium tuberculosis H37Ra ATCC 25177 assessed as increase in superoxide radicals incubated with CMH probe for 50 mins followed by compound addition and measured for 3 to 48 hrs by EPR analysis; assay type: functional
How it was run: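 Mtb H37Ra cultures were exposed to compound, rifampicin or moxifloxacin (2 x MIC), alongside untreated controls. Samples were measured by EPR at 3, 6, 24 and 48 h. Spectra were simulated and double-integrated (aN = 1.58 mT) and converted to absolute CMH radical concentration by calibration. Mean of at least three replicates ± SD; two-way ANOVA with Tukey test.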

[9] = tested on: Streptococcus pneumoniae; test: Antibacterial activity against Streptococcus pneumoniae ATCC BAA-334 incubated for 24 hrs by resazurin dye based fluorimetric assay; assay type: functional, organism-based; details: ATCC BAA-334, 24 h; how it was run: as §1
[10] = target: UGT (Homo sapiens, UniProt O60656+O75310+O75795+P06133+P0DTE4+P0DTE5+P16662+P19224+P22309+P22310+P35503+P35504+P36537+P54855+Q6UWM9+Q9BY64+Q9HAW7+Q9HAW8+Q9HAW9); test: Microsomal stability in human liver microsomes assessed as UGT-mediated metabolism by measuring compound remaining at 5 uM and measured for 60 mins in presence of UDPGA by UPLC-MS/MS analysis (reference value: 100%); assay type: ADME; details: read-out: Stability; how it was run: as §3
[11] = tested on: Klebsiella pneumoniae; test: Antibacterial activity against Klebsiella pneumoniae ATCC 13883 incubated for 24 hrs by resazurin dye based fluorimetric assay; assay type: functional, organism-based; details: ATCC 13883, 24 h; how it was run: as §1
[12] = tested on: CYP450; test: Microsomal stability in mouse liver microsomes assessed as CYP450-mediated metabolism by measuring compound remaining at 5 uM and measured for 60 mins in presence of NADPH by UPLC-MS/MS analysis (reference value: 100%); assay type: ADME; details: read-out: Stability; how it was run: as §3
[13] = tested on: Enterococcus faecium; test: Antibacterial activity against Enterococcus faecium ATCC 19434 incubated for 24 hrs by resazurin dye based fluorimetric assay; assay type: functional, organism-based; details: ATCC 19434, 24 h; how it was run: as §1
[14] = target: CYP450 (Homo sapiens, UniProt P04798+P05177+P05181+P08684+P10632+P10635+P11509+P11712+P13584+P20813+P20815+P20853+P24462+P24903+P33260+P33261+P51589+P78329+P98187+Q02928+Q08477+Q16678+Q16696+Q5TCH4+Q6VVX0+Q7Z449+Q8TAV3+Q96SQ9+Q9HB55); test: Microsomal stability in human liver microsomes assessed as CYP450-mediated metabolism by measuring compound remaining at 5 uM and measured for 60 mins in presence of NADPH by UPLC-MS/MS analysis (reference value: 100%); assay type: ADME; details: read-out: Stability; how it was run: as §3

Row | Compound | IC50 [1] [µM] | Ratio [2] | IC50 [3] [µM] | MIC90 [3] [µM] | IC50 [4] [µM] | remaining at 1 h, 5 µM [5] [%] | Ratio [6] | IC50 [7] [µM] | fold change (FC) [8] | IC50 [9] [µM] | remaining at 1 h, 5 µM [10] [%] | IC50 [11] [µM] | remaining at 1 h, 5 µM [12] [%] | IC50 [13] [µM] | remaining at 1 h, 5 µM [14] [%]
1 | O=C1C2=C(C(=O)c3c1cnc1c(F)cccc31)C1CCC2C1 (centres undefined) | > 64 | >= 0.8 | 1.54 | 4.43 (≈ 1.3 µg/mL) | 3.3 | 61 | >= 0.8 | 1 to 2 | 2.85 | 32 to 64 | 65 | > 64 | 100 | > 64 | 100
2 | O=C1C2=C(C(=O)c3c1cnc1ccccc31)C1CCC2C1 (centres undefined) | > 64 | >= 0.8 | 1.28 | 6.33 (≈ 1.74 µg/mL) | 7.73 | 78 | >= 0.8 | 1 to 2 |  | 32 to 64 | 68 | > 64 | 94 | 32 to 64 | 100
